Published values collected from several papers.
Read-out: metabolic stability

For `O=C(O)Cc1ccccc1Nc1c(Cl)cccc1Cl`, the half-life was 60.8 min (mouse; liver microsomes).
`O=c1ccc2cc(O)ccc2o1` has a half-life of 8.22 min (mouse; liver microsomes; 20 µM).
With `CC1(CN)CCN(c2cnc3c(Sc4ccncc4Cl)n[nH]c3n2)CC1` the half-life was 630 min (mouse; liver microsomes).
`CC(C)Oc1ccc(S(=O)(=O)c2ccc(Oc3cc(OCC(N)=O)c(C(=O)C(Cl)Cl)cc3[N+](=O)[O-])cc2)cc1` gave a half-life of 7.2 min (mouse; liver microsomes; 20 µM).
`O=c1ccc2ccc(O)cc2o1` has a half-life of 2 min (mouse; liver microsomes).
`CCOc1ccc2ccc(=O)oc2c1` has a half-life of under 15 min (male CD-1 mouse; hepatocytes; 1 µM).
For `O=C1CCC(N2Cc3cc(Nc4noc5cc(F)ccc45)ccc3C2=O)C(=O)N1` (centres unmarked), the half-life was over 216 min (CD-1 mouse; hepatocytes).
The half-life of `O=C(c1ccc(F)cc1)C1CCN(CCn2c(=O)[nH]c3ccccc3c2=O)CC1` is reported as 22.8 min (mouse; liver microsomes).
